# From PubChem BioAssay
# The list is not random: actives were taken first. Their share in the collection is about 0.57%.
# AP complement – alternative pathway complement inhibition, orthogonal assay | Human serum alternative complement pathway, LPS-coated ELISA, C3 deposition; tested in compound mixtures | 62,000 tested, 0.08% active | inhibition, % at 5 µM;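 active means inhibition above 30% in each of the two pooled mixtures holding the compound, so the lower value exceeds 30%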
#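 Test system: human serum alternative complement pathway, C3 deposition on LPS-coated wells; also added: Plate-bound LPS; doses: 5 µM per compound in ten-compound mixtures; schedule: 1 h at 37 °C; detection: Anti-C3 ELISA, OD 450 nm; evaluation: percent inhibition of C3 deposition onto LPS; repeats: two pool placements per compound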
# BAP1 inh – blocks human BAP1 ubiquitin-AMC hydrolysis | AID 436 | calls only at 20 µM | recombinant BAP1, Ub-AMC hydrolysis fluorescence kinetic; stronger effect = lower value | 72,000 tested, 0.48% active | Q92560;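 active means activity remaining at or below 50% of control, provided the compound also passes the data quality filters; inactive means the rest, including low values that fail the filters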
# sEH inhibitor – inhibitors of human soluble epoxide hydrolase; 91,000 tested, 0.34% active; AID 707; recombinant human sEH enzymatic activity assay; inhibition, % at 2 µM; in the data active means inhibition above about 80%
# Target sequence (P34913 whole entry, looked up): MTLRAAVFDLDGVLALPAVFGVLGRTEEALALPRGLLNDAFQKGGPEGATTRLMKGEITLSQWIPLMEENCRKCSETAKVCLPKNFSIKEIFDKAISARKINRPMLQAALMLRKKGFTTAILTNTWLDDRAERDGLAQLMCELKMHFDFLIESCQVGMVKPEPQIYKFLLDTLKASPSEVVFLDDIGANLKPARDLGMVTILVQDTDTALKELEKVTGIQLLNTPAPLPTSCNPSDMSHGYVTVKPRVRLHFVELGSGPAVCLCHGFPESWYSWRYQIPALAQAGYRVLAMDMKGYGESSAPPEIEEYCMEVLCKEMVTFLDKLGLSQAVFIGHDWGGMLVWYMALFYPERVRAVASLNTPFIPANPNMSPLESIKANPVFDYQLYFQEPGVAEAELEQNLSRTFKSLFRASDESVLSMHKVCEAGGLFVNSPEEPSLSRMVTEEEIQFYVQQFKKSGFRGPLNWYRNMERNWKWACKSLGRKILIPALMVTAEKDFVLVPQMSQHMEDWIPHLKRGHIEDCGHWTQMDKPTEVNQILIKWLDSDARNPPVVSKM
# sEH act – soluble epoxide hydrolase (human) activation. 91,000 tested, 0.04% active. activation, % at 2 µM. purified human sEH enzymatic activity, activator screen. P34913; in the data active means activation above about 37%
# BAP1 inh conf – BAP1 (human) enzyme inhibition, confirmed; 310 tested, 8% active; purified BAP1, Ub-ethyl ester hydrolysis, HPLC; stronger effect = lower value; shares compounds with BAP1 inh; % of control activity, % at 20 µM;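 active means percent of control activity at or below 60%; inconclusive means HPLC trace unusable from injection failure or solvent front hiding peaks; inactive means the rest, plus ubiquitin peak ratio over a set limit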
# Hits are given with their value; i = inactive; ? = inconclusive; nt = not tested or not shown; + = active, no number.
SMILES,AP complement,BAP1 inh,sEH inhibitor,sEH act,BAP1 inh conf
COc1ccc2nc(NC(=O)CCc3nc(-c4ccccc4F)no3)sc2c1,i,+,i,i,40
CCCOC(=O)C1=C(C)NC2=C(C(=O)CCC2)C1c1cccc(OC)c1OC (stereo not given),i,+,i,i,34
Cc1ccc(C(=O)Nc2cc(N)ccc2N)cc1,nt,i,nt,nt,nt
c1ccc2c(c1)cc(-c1nc3ccccc3[nH]1)c1nc3ccccc3n12,nt,i,nt,nt,nt
Cc1ccc2oc(-c3cc(NC(=O)c4cccc([N+](=O)[O-])c4)ccc3Cl)nc2c1,nt,i,nt,nt,nt
O=C1CN(C(=O)c2ccc(N3CCCCC3)c([N+](=O)[O-])c2)c2ccccc2N1,nt,i,nt,nt,nt
COc1ccccc1NS(=O)(=O)c1ccc(OC)c(OC)c1,i,i,i,i,nt
Cc1ccc(C(=O)/C=C/Nc2ccccc2C(N)=O)cc1,nt,nt,i,i,nt
Cc1ccccc1-n1nc2c(c1NC(=O)c1ccc(Cl)cc1)CSC2,nt,i,nt,nt,nt
CCOc1cc(S(=O)(=O)N2CCC(Cc3ccccc3)CC2)c(OCC)cc1-n1cnnn1,i,+,nt,nt,i
COc1nc(-c2ccc(Cl)cc2)ccc1-c1noc(-c2ccco2)n1,i,nt,i,i,nt
CCOc1ccccc1Oc1coc2cc(O)ccc2c1=O,i,+,i,i,i
O=C(Cn1ccc([N+](=O)[O-])n1)Nc1ccc(I)cc1,nt,i,nt,nt,nt
Cc1ccc2c(SCC(=O)NCc3ccco3)nc(-c3ccc(F)cc3)nc2c1,i,+,i,i,i
O=C(NC1CCCCC1)c1cc2nc(-c3ccco3)cc(C(F)(F)F)n2n1,i,nt,i,i,nt
O=C(NCc1ccco1)c1cc2nc(-c3ccc4c(c3)OCO4)cc(C(F)(F)F)n2n1,i,+,i,i,56
C=CCNC(=O)Nc1ccc2oc(C)nc2c1,i,nt,i,i,nt
O=C(CSc1nnc(-c2ccc(F)cc2)o1)Nc1ccc(S(=O)(=O)N2CCCCCC2)cc1,i,+,i,i,i
Cc1cccc2[nH]c(-c3ccc(N)cc3)nc12,nt,i,nt,nt,nt
CCc1ccc(NS(=O)(=O)c2ccc3[nH]cc(C(=O)NCC4CCCO4)c(=O)c3c2)cc1 (stereo not given),i,i,nt,nt,nt
CCOC(=O)N1CCN(c2ncnc3c2cnn3-c2ccc(OC)cc2)CC1,nt,i,i,i,i
COc1ccccc1Oc1coc2cc(O)ccc2c1=O,i,+,i,i,i
Cn1c(=O)[nH]c(=O)c2c1nc(SCc1ccccc1Cl)n2CCc1ccccc1,nt,i,nt,nt,nt
O=S(=O)(c1ccc(-c2nnc(SCc3nnc(-c4ccccc4)o3)o2)cc1)N1CCCC1,i,+,i,i,i
O=C(NC1CCCCCC1)c1ccc(N2CCCC2=O)cc1,i,i,nt,nt,nt
SMILES,AP complement,BAP1 inh,sEH inhibitor,sEH act,BAP1 inh conf
Cc1ccc(Cn2ncc3c(N4CCN(c5ccccc5C)CC4)ncnc32)cc1,i,+,i,i,i
CCOC(=O)c1c(N)sc(C(=O)Nc2cc(C)ccc2C)c1C,nt,i,nt,nt,nt
CCOC(=O)c1c(NC(=O)CSc2nc(C)cc(C)c2C#N)sc(C(C)=O)c1C,i,+,i,i,i
O=C(CSc1nnc(-c2ccc(F)cc2)o1)Nc1ccc(S(=O)(=O)N2CCCC2)cc1,i,i,i,i,nt
COCC(=O)N(C)C1(c2nnnn2CCOC(=O)Nc2cccc3ccccc23)CCCC1,i,+,i,i,i
CC(=O)c1ccc(N2CCN(C(=O)c3cc([N+](=O)[O-])ccc3F)CC2)c(F)c1,nt,i,nt,nt,nt
CCCn1c2c(c(O)c(C(=O)Nc3ncccc3C)c1=O)CCCC2,i,+,nt,nt,i
Cc1oc2cc(OCc3ccc(Cl)cc3)ccc2c(=O)c1Oc1ccccc1,nt,i,nt,nt,nt
CCCCSc1nc2c(c(=O)[nH]1)C1(CCCCC1)Cc1ccccc1-2,nt,i,nt,nt,nt
CCC(=O)Nn1cnc2c(c1=O)C1(CCCCC1)Cc1ccccc1-2,nt,nt,i,i,nt
CCOC(=O)Cc1csc(-n2sc3ccccc3c2=O)n1,i,+,i,i,42
O=C(Nc1ccncc1)C1(c2ccccc2)CCCC1,39,i,i,i,nt
CCCC1C2CN(C(C)C)CC=C2C(C#N)=C(N)C1(C#N)C#N (stereo not given),i,+,i,i,i
C=CCn1c(=N)n(CC(O)c2ccc(C)cc2)c2ccccc21 (stereo not given),nt,i,nt,nt,nt
CCOC(=O)c1c(NC(=O)CSc2nnc(CNc3ccc(F)cc3)o2)sc(C(C)=O)c1C,i,+,i,i,i
CCCN1C(=O)c2cc(C(=O)NC3CCCCCC3)ccc2C1O (stereo not given),i,nt,i,i,nt
O=C(Oc1ccc(OC(=O)c2ccc3c(c2)C(=O)N(c2ccccn2)C3=O)cc1)c1ccc2c(c1)C(=O)N(c1ccccn1)C2=O,nt,i,nt,nt,nt
CCOC(=O)c1sc(=NC(=O)c2ccc(OC)c(OC)c2)n(C)c1C,i,+,i,i,?
CC(C)Sc1nc2c(cnn2-c2ccccc2)c(=O)[nH]1,i,i,nt,nt,nt
CCc1c(C)nc2ncnn2c1N1CCC(C(=O)Nc2ccccc2)CC1,i,i,i,i,nt
CCOC(=O)c1c(NC(=O)c2nn(CC)cc2Br)c(C#N)nn1-c1ccccc1,i,+,i,i,i
O=C(NC12CC3CC(CC(C3)C1)C2)c1cc2nc(-c3ccco3)cc(C(F)(F)F)n2n1,i,+,i,i,i
CCCCN(C)Cc1c(O)ccc2c(=O)c(Oc3ccccc3Br)c(C(F)(F)F)oc12,nt,i,nt,nt,nt
Cc1cc(OC(C)C(=O)N2CCN(Cc3ccc4c(c3)OCO4)CC2)ccc1Cl (stereo not given),nt,i,nt,nt,nt
CCc1ccc2[nH]c(=O)c(CN(Cc3ccccc3)Cc3nnnn3Cc3ccco3)cc2c1,i,+,i,i,i
SMILES,AP complement,BAP1 inh,sEH inhibitor,sEH act,BAP1 inh conf
CCC(=O)c1ccc(OCC(O)CN2CCN(S(=O)(=O)N3CCCCC3)CC2)cc1 (stereo not given),i,+,i,i,i
COc1ccc(N=C2CCCN2CC(N)=O)cc1,i,+,i,i,i
CCOC(=O)c1c(NC(=O)c2ccc(-n3cnnn3)cc2)sc2c1CCCC2,i,+,nt,nt,i
FC(F)(F)c1cc(-c2ccc3c(c2)OCO3)nc(NCc2ccco2)n1,i,nt,i,i,nt
CSc1nc(-c2ccccc2O)nc(-c2ccccc2O)n1,i,+,nt,nt,i
Cc1ccc(NC(=O)c2cnc3scc(C)n3c2=O)c(C)c1,i,+,nt,nt,i
Cc1nc2n(n1)C(c1ccccc1)C1=C(CC(c3ccco3)CC1=O)N2 (stereo not given),i,+,i,i,i
O=c1oc(-c2cc3ccccc3o2)nc2sc3c(c12)CCCC3,i,+,i,i,i
CCOC(=O)Cc1csc(SCn2nnc3ccccc3c2=O)n1,i,nt,nt,nt,nt
Cc1nc(N2CCN(c3ccccc3)CC2)nc2c1C(=O)CC(c1ccccc1)C2 (stereo not given),i,+,i,i,i
COc1ccc(CN(CCC2(c3ccccc3)CCOC(C)(C)C2)C(C)=O)cc1OC (stereo not given),nt,i,nt,nt,nt
N#Cc1cc(-c2ccccc2)nn1-c1ccccc1,i,+,i,i,i
COc1ccc(NC(=O)Nc2nonc2C)cc1,nt,i,nt,nt,nt
